Measured values reported in PMC7261596 (Journal of the American Chemical Society, 2019).

Experiments:
ULK4 [1] = target: T1, ULK4 (Homo sapiens, UniProt Q96C45); assay: ADP-Biotin labelling assay detected by Western blot; format: binding; details: single concentration 25 μM; ratio of Streptavidin signal to His signal
How it was run: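 ULK4 incubated with the nucleotide analog ADP-Biotin, which biotin-labels the kinase only when bound. Biotinylated protein detected by Western blot. Test compounds, hits confirmed from a Mant-ADP displacement screen and dose response, tested at 25 μM, with competing nucleotides also at 25 μM. Mutant ULK4 forms also assayed for ADP-Biotin binding.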

ULK4 [2] = target: T1, ULK4; assay: Mant-ADP FRET nucleotide binding / displacement assay; details: competition with a fixed concentration of Mant-ADP

T1 sequence (Q96C45 4-280 limits assumed): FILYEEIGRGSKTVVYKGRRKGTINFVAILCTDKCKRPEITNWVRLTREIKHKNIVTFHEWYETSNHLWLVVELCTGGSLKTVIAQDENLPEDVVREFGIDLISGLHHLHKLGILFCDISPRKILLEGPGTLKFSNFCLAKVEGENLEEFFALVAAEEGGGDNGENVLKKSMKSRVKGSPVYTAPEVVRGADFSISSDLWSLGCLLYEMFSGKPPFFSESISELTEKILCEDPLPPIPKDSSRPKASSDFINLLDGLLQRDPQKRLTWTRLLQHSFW

| inhibition of ADP-Biotin binding to ULK4 (relative potency) (ULK4 [1]) | SMILES | Ki (ULK4 [2]; With Mg) | Ki (ULK4 [2]; Without Mg) |
| --- | --- | --- | --- |
| most potent ULK4 binders | COc1cc(Nc2ncc(F)c(Nc3ccc4c(n3)N(COP(=O)(O)O)C(=O)C(C)(C)O4)n2)cc(OC)c1OC [R788] |  |  |
|  | Nc1ncnc2c1ncn2[C@@H]1O[C@H](COP(=O)(O)OP(=O)(O)OP(=O)(O)O)[C@@H](O)[C@H]1O [ATP] | 4.67 µM | 0.306 µM |
|  | Nc1ncnc2c1ncn2[C@@H]1O[C@H](COP(=O)(O)OP(=O)(O)O)[C@@H](O)[C@H]1O [ADP] | 37 µM | 6.05 µM |
| most potent ULK4 binders | CNC(=O)c1nn(C)c2c1C(C)(C)Cc1cnc(Nc3ccc(N4CCN(C)CC4)cc3)nc1-2 [PHA-848125] |  |  |
